Data set [1] deals with T1, Polyunsaturated fatty acid 5-lipoxygenase (Homo sapiens, UniProt P09917).
T1 sequence (P09917 whole entry): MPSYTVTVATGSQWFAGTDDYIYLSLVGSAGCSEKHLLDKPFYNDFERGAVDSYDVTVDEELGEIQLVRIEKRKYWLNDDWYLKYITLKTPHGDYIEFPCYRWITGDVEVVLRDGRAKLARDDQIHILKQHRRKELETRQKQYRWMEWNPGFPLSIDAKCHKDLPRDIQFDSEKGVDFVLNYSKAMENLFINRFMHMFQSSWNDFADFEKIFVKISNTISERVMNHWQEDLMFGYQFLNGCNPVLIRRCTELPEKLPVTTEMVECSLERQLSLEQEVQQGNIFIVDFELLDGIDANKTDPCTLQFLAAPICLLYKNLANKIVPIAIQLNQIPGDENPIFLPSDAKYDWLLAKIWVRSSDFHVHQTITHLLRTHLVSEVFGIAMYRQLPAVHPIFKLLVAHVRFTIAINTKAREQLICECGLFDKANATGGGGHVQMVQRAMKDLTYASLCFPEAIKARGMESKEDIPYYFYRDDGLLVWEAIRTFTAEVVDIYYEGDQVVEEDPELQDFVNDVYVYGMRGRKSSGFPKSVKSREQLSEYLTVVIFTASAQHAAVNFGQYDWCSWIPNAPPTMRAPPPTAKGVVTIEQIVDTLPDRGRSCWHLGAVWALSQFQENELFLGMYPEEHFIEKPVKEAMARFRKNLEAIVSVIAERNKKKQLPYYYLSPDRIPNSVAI
Briefly: Inhibition of Human 5-lipoxygenase. The gist of the method:
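Enzyme source is the 100000g supernatant (S100) of insect cells overexpressing human 5-LO. Activity followed spectrophotometrically as 5-HPETE production. IC50 is the mean of at least two independent determinations unless the value came from a single titration.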

In data set [2] the target is T2, Arachidonate 5-lipoxygenase-activating protein (Homo sapiens, UniProt P20292).
T2 sequence (P20292 whole entry): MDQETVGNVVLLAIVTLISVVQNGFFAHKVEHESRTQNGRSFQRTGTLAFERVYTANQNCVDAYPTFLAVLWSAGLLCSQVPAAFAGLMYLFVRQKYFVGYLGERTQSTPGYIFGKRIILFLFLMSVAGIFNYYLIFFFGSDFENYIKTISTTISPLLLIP
Briefly: Inhibition of 5-lipoxygenase activating protein using human leukocyte membrane preparations. The method in brief: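 Binding assay on human leukocyte membrane preparations, measuring displacement of [¹²⁵I]-L-691,831 by drug. IC50 is the mean of at least two independent determinations unless the value came from a single titration.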

A short description of data set [3]: Bioavailability in rat. The settings on record: in vivo. In kind it is ADME, organism-based. The method in brief: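 Rats dosed with sodium salts, 20 mg/kg po in 1% methocel and 5 mg/kg iv in PEG 200 (n = 2); plasma profiles collected over 0–6 h. Bioavailability calculated as AUC_po/4 × AUC_iv.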
For data set [4], the system named is Rattus norvegicus. Briefly: Compound was tested for the inhibition of dyspnea in hyperreactive rats dosed at 5 mg/kg po. The class given is functional. Conditions: for inhibition in vivo at 5 mg/kg: Rattus norvegicus, po. The method in brief:
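Inbred hyperreactive rats (n = 6) pretreated with methysergide 3 μg/kg iv. Sodium salt given po in 1% or 0.5% methocel 2 h before ovalbumin antigen challenge. Read-out is percent inhibition of dyspnea duration versus litter mate-matched vehicle-treated controls.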

The structures appear in SMILES notation. pIC50: −log10 of the molar value. Bounds are passed on as bounds.

With `CC1Cc2c(OCc3ccccn3)ccc3c2c(c(CSc2ccccc2C(=O)O)n3Cc2ccc(Cl)cc2)S1` (stereo not given), the figures for the pIC50 in data set [1] and in data set [2] were 7.26 and 6.12, respectively.

For `CC1Cc2c(OCc3ccc4ccccc4n3)ccc3c2c(c(COc2ccccc2CC(=O)O)n3Cc2ccc(Cl)cc2)S1` (stereo not given), the pIC50 is 7.00 in data set [1] and 7.49 in data set [2].

Take `CC1Cc2c(OCc3ccc4ccccc4n3)ccc3c2c(c(CSc2ccccc2C(=O)O)n3Cc2ccc(Cl)cc2)S1` (stereo not given): the pIC50 in data set [1] is 7.15; in data set [2], 7.14.

Regarding `CC1Cc2c(OCc3ccc(-c4ccccc4)cn3)ccc3c2c(c(CCOc2ccccc2CC(=O)O)n3Cc2cccc(Cl)c2)S1` (stereo not given), the negative logarithm of the IC50 (pIC50) in data set [1] is 7.40.

In data set [1], `CC1Cc2c(OCc3ccc(-c4ccccc4)cn3)ccc3c2c(c(CCOc2ccccc2CC(=O)O)n3Cc2cccc(F)c2)S1` (stereo not given) showed a pIC50 of 7.64. For the same molecule, in data set [3], the bioavailability was determined as 44%. Also, in data set [4], at 5 mg/kg the inhibition in vivo was 59%.

On to `CC1Cc2c(OCc3ccc(-c4ccccc4)cn3)ccc3c2c(c(CCOc2ccc(Cl)cc2C(=O)O)n3Cc2ccc(Cl)cc2)S1` (stereo not given), for which, in data set [1], the pIC50 is 6.89.

Turning to `CCC(OCCc1c2c3c(c(OCc4ccc(-c5ccccc5)cn4)ccc3n1Cc1ccc(Cl)cc1)CC(C)S2)C(=O)O` (stereo not given), the inhibition in vivo at 5 mg/kg in data set [4] stood at 50%.

As for `CC(C)c1ccc2c(c1)c(SC(C)(C)C)c(CC(C)(C)C(=O)O)n2Cc1ccc(Cl)cc1`, the pIC50 in data set [1] is below 8.00.

With `CC1Cc2c(OCc3ccc(-c4ccccc4)cn3)ccc3c2c(c(CCSc2ccccc2C(=O)O)n3Cc2ccc(Cl)cc2)S1` (stereo not given), the negative-log IC50 (pIC50) in data set [1] is 7.52. Also, the bioavailability in data set [3] came out at 10%.

On to `CC1Cc2c(OCc3ccc(-c4ccccc4)cn3)ccc3c2c(c(COc2ccccc2CC(=O)O)n3Cc2ccc(Cl)cc2)S1` (stereo not given), for which, in data set [1], the pIC50 is 7.59. Further, the bioavailability in data set [3] amounted to 35%. Moreover, the inhibition in vivo at 5 mg/kg in data set [4] turned out to be 27%.

Turning to `CC1Cc2c(OCc3cc4ccccc4cn3)ccc3c2c(c(CSc2ccccc2C(=O)O)n3Cc2ccc(Cl)cc2)S1` (stereo not given), the values for the pIC50 in data set [1] and in data set [2] were 6.76 and 5.54, respectively.

Consider `CC1Cc2c(OCc3ccc(-c4ccccc4)cn3)ccc3c2c(c(CCOc2cccc(C(=O)O)c2)n3Cc2ccc(Cl)cc2)S1` (stereo not given), for which the pIC50 in data set [1] was 6.77.

In the case of `CC1Cc2c(OCc3ccc(-c4ccccc4)cn3)ccc3c2c(c(CCOc2ccccc2C(=O)O)n3Cc2ccc(Cl)cc2)S1` (stereo not given), in data set [1], the pIC50 was 7.22. In addition, the bioavailability in data set [3] is 37%. In data set [4], this molecule came in with an inhibition in vivo at 5 mg/kg of 42%.

For the molecule `CC1Cc2c(OCc3ccc(-c4ccccc4)cn3)ccc3c2c(c(CSc2ccccc2C(=O)O)n3Cc2ccc(Cl)cc2)S1` (stereo not given), the pIC50 in data set [1] is 7.52. The bioavailability in data set [3] is below 5%.

As to `CC1Cc2c(OCc3ccc(-c4ccccc4)cn3)ccc3c2c(c(CCOc2ccccc2CC(=O)O)n3Cc2ccc(F)cc2)S1` (stereo not given), in data set [1], the pIC50 was 7.22. Also, in data set [3], the bioavailability came to 4%. Testing at 5 mg/kg in data set [4] gave an inhibition in vivo of 36%.

In data set [1], `CC1Cc2c(OCc3ccc(-c4ccccc4)cn3)ccc3c2c(c(CCc2ccccc2C(=O)O)n3Cc2ccc(Cl)cc2)S1` (stereo not given) showed a pIC50 of 6.44.

`CC1Cc2c(OCc3ccc(-c4ccccc4)cn3)ccc3c2c(c(COCc2ccccc2C(=O)O)n3Cc2ccc(Cl)cc2)S1` (stereo not given) had a pIC50 in data set [1] of 7.21.

Take `COc1ccc(COc2ccc3c4c2CC(C)Sc4c(CSc2ccccc2C(=O)O)n3Cc2ccc(Cl)cc2)nc1` (stereo not given): the pIC50 in data set [1] is 7.28; in data set [2] it was 6.43.

For the molecule `CC1Cc2c(OCc3ccc(-c4ccccc4)cn3)ccc3c2c(c(CCOc2ccccc2CC(=O)O)n3Cc2ccc(Cl)cc2)S1` (stereo not given), the pIC50 in data set [1] is 7.22. For the same molecule, the bioavailability in data set [3] stood at 15%. The molecule also showed an inhibition in vivo at 5 mg/kg in data set [4] of 47%.

`CC1Cc2c(OCc3ccc(-c4ccccc4)cn3)ccc3c2c(c(COc2ccccc2CC(=O)O)n3Cc2cccc(Cl)c2)S1` (stereo in doubt; 14b) gave a pIC50 in data set [1] of 7.74. Besides, the F in data set [3] was determined as 11%. This molecule registered an inhibition in vivo at 5 mg/kg in data set [4] of 74%.

In data set [1], `CC1Cc2c(OCc3ccc(-c4ccccc4)cn3)ccc3c2c(c(COc2ccccc2CC(=O)O)n3Cc2cccc(Cl)c2)S1` (stereo in doubt; (+)14b) showed a pIC50 of 7.02.

Take `CC1Cc2c(OCc3ccc(-c4ccccc4)cn3)ccc3c2c(c(COc2ccccc2CC(=O)O)n3Cc2cccc(Cl)c2)S1` (stereo in doubt; (-)14b): the pIC50 in data set [1] is 8.00. For the same molecule, the F in data set [3] came out at 32%. Moreover, in data set [4] (5 mg/kg), the Inhibition came to 58%.

As for `CC(C)(C)Sc1c(CC(C)(C)C(=O)O)n(Cc2ccc(Cl)cc2)c2ccc(OCc3ccc4ccccc4n3)cc12` [QUIFLAPON], the values for the pIC50 in data set [1] and in data set [2] were below 5.00 and 8.80, respectively.

Values taken from ChEMBL document CHEMBL1128640, “Thiopyranol[2,3,4-c,d]indoles as inhibitors of 5-lipoxygenase, 5-lipoxygenase-activating protein, and leukotriene C4 synthase” (J Med Chem, 1995).
